According to paper PMC7042484 (Redox Biology, 2020):
Entries after “also recorded” stand apart in the source; their conditions may differ.

Experiments:
xanthine oxidase = xanthine oxidase (Bos taurus, UniProt P80457); assay: Xanthine Oxidase assay; format: biochemical; settings: 100 μM compound, hypoxanthine, Amplex Red/peroxidase
Procedure, shortened: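 Compound (100 μM) with xanthine oxidase, 100 μM Amplex Red, 0.4 U/mL horseradish peroxidase and 0.2 mM hypoxanthine. 15 min at 37 °C; H2O2-derived resorufin read by fluorescence, ex 530/em 590 nm.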

[1] = NADH-PMS superoxide-scavenging assay; settings: 100 μM compound, PMS-NADH/nitroblue tetrazolium
Procedure, shortened: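 Non-enzymatic superoxide generation in 16 mM Tris-HCl pH 8.0 with 80 μM nitroblue tetrazolium and 70 μM NADH plus compound (100 μM). Started with 5 μM phenazine methosulfate; 5 min at 25 °C; A560. SOD as positive control; lower absorbance than the negative control scored as scavenging.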

NOXs = assay: Initial evaluation of NOX inhibitors, isoform not specified; format: biochemical; settings: 100 μM compound
bacterial NOX5 [2] = target: T1, bacterial NOX5 (Cylindrospermum stagnale, UniProt K9WT99); assay: Initial evaluation on NOX5 membrane preparations; format: biochemical; settings: for inhibition of NOX5 (in words): 100 μM compound, membranes
T1 sequence (K9WT99 1-693): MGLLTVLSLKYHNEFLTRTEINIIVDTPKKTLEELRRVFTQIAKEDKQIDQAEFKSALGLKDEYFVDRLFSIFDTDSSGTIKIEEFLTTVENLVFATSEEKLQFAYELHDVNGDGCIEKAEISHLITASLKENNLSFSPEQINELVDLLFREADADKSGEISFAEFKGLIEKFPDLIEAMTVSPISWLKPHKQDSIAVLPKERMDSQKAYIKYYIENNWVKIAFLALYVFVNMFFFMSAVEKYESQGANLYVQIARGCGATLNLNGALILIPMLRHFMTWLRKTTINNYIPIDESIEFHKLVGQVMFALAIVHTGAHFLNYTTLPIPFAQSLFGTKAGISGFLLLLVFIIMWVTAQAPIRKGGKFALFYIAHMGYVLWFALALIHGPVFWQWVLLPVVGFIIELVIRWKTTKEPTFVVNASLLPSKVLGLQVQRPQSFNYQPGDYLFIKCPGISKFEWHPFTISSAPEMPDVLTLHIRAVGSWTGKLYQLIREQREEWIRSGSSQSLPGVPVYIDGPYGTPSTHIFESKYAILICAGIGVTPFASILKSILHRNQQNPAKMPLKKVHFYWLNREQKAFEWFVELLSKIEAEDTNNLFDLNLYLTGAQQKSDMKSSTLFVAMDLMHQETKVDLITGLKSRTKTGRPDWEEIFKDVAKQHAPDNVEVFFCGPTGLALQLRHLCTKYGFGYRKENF

human NOX2 [3] = target: T2, human NOX2 (Homo sapiens, UniProt P04839); assay: Initial evaluation on NOX2 membrane preparations; format: biochemical; settings: for inhibition of NOX2 (in words): 100 μM compound, membranes
T2 sequence (P04839 2-570 limits assumed): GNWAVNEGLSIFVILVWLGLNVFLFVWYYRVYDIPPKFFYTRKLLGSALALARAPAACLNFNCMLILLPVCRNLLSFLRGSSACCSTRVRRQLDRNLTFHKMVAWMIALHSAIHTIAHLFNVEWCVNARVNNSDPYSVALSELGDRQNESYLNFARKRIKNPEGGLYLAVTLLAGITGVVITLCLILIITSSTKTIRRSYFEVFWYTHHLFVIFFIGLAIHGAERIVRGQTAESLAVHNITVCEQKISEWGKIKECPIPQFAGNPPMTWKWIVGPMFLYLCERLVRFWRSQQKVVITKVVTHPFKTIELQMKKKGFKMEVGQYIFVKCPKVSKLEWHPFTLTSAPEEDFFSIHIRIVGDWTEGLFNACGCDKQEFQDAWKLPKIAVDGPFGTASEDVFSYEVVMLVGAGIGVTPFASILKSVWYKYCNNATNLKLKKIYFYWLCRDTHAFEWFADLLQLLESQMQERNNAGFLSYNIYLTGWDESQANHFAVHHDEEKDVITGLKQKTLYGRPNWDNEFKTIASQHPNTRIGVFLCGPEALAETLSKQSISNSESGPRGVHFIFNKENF
T2 sequence (P13498 2-195 partner limits assumed): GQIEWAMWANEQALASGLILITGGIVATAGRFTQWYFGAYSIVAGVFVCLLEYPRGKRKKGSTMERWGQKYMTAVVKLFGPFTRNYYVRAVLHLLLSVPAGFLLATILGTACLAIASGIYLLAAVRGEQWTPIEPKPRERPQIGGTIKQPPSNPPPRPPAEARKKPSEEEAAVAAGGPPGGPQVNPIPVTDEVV

human NOX4 = target: T3, human NOX4 (Homo sapiens, UniProt Q9NPH5); assay: Initial evaluation on NOX4 membrane preparations; format: biochemical; settings: for inhibition of NOX4 (in words): 100 μM compound, membranes
T3 sequence (Q9NPH5 1-578): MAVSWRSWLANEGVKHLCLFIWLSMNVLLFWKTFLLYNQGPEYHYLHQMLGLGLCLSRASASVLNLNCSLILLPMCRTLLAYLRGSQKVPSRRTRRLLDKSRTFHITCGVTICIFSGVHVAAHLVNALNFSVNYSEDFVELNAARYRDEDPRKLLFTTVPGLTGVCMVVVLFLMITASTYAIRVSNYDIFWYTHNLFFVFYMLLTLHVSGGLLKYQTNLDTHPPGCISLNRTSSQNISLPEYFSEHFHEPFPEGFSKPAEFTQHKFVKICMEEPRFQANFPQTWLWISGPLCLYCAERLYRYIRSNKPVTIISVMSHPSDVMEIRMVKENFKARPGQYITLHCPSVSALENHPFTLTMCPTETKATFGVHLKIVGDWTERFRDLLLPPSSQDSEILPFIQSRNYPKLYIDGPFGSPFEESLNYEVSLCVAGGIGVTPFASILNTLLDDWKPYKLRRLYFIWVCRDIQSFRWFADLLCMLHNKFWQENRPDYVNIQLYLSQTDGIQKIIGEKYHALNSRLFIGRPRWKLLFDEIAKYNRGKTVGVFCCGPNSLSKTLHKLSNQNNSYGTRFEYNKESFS
T3 sequence (P13498 2-195 partner limits assumed): T2 sequence (P13498 2-195 partner limits assumed)
Procedure, shortened: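 NOX4-p22 membranes from transfected HEK293 EBNA-1 cells, compound 100 μM, 10 min preincubation at 4 °C in PBS. Amplex Red: 100 μg membranes, 12.5 μM Amplex Red, 0.02 U/ml HRP, 40 μM FAD, started with 40 μM NADPH, ex 572/em 583 nm. CBA: 50 μg membranes, 20 μM FAD, then 200 μM coumarin boronic acid and 50 μM NADPH, ex 320/em 430 nm.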

[4] = MCLA auto-oxidation assay; settings: 100 μM compound
bacterial NOX5 [5] = target: T1, bacterial NOX5; assay: MCLA assay on NOX5 membranes; format: biochemical
Procedure, shortened: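 E. coli membranes carrying FLAG-(His)8-SUMO-tagged C. stagnale NOX5, 12 μg, in PBS with 1 mM CaCl2, 0.5 μM FAD and 1 μM MCLA. Compound (100 μM single point, or concentration series) 10 min at 25 °C. Started with 200 μM NADPH; chemiluminescence read. Membranes lacking NOX5 set noise level. IC50 by sigmoidal fit, % of untreated control.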

[6] = target: T4, wild-type dehydrogenase domain of bacterial NOX5 (Cylindrospermum stagnale, UniProt K9WT99); assay: NADPH-depletion assay on purified wild-type NOX5 dehydrogenase domain; format: biochemical
T4 sequence (K9WT99 413-693): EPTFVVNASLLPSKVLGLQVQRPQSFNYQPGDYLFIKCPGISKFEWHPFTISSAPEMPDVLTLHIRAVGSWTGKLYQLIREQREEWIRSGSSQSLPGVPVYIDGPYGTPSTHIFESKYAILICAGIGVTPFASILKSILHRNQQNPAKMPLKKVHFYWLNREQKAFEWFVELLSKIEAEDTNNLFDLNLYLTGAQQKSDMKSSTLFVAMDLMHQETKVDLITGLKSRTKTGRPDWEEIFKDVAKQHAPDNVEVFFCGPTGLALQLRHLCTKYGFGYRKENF

[7] = target: C-terminal mutant dehydrogenase domain of bacterial NOX5; assay: NADPH-depletion assay on C-terminal mutant NOX5 dehydrogenase domain; format: biochemical, Cylindrospermum stagnale; settings: uncompetitive, low-activity mutant of the dehydrogenase domain
[8] = target: full-length bacterial NOX5 (Cylindrospermum stagnale, UniProt K9WT99); assay: biochemical
[9] = system: wild-type NOX5 dehydrogenase domain; assay: Thermal shift analysis on purified NOX5 dehydrogenase domain; format: binding, Cylindrospermum stagnale; settings: inflection temperature Ti, 35–95 °C
Procedure, shortened: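 Wild-type purified NOX5 dehydrogenase domain, with or without ligand, heated from 35 °C to 95 °C over 3 min on a Tycho system; inflection temperature (Ti) determined.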

[10] = target: T5, wild-type dehydrogenase domain of NOX5 (Cylindrospermum stagnale, UniProt K9WT99); assay: Microscale thermophoresis binding assay on purified NOX5 dehydrogenase domain
T5 sequence (K9WT99 413-693): T4 sequence (K9WT99 413-693)
Procedure, shortened: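 Microscale thermophoresis with fluorescently labelled wild-type NOX5 dehydrogenase domain (~200 nM). Ligand given as 16 serial dilutions up to 6.4 mM in 50 mM Hepes, 240 mM NaCl, 0.5% glycerol, 250 μM FAD, 0.1% pluronic acid, pH 7.5. Incubated 10 min at 25 °C; recorded at 25 °C, red channel. Kd from binding isotherms, triplicate, standard deviation.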

human NOX2 [11] = target: T2, human NOX2; assay: MCLA assay on NOX2 membranes; format: biochemical; settings: 100 μM compound
[12] = Amplex Red/peroxidase assay in the absence of a NOX enzyme; settings: 100 μM compound, no NOX enzyme, NADPH present
Procedure, shortened: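 Compound (100 μM) added to the Amplex Red/horseradish peroxidase H2O2 read-out with NADPH present but no NOX membranes, to probe reagent interference. Resorufin fluorescence read on a plate reader.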

Chain of xanthine oxidase (P80457 whole entry): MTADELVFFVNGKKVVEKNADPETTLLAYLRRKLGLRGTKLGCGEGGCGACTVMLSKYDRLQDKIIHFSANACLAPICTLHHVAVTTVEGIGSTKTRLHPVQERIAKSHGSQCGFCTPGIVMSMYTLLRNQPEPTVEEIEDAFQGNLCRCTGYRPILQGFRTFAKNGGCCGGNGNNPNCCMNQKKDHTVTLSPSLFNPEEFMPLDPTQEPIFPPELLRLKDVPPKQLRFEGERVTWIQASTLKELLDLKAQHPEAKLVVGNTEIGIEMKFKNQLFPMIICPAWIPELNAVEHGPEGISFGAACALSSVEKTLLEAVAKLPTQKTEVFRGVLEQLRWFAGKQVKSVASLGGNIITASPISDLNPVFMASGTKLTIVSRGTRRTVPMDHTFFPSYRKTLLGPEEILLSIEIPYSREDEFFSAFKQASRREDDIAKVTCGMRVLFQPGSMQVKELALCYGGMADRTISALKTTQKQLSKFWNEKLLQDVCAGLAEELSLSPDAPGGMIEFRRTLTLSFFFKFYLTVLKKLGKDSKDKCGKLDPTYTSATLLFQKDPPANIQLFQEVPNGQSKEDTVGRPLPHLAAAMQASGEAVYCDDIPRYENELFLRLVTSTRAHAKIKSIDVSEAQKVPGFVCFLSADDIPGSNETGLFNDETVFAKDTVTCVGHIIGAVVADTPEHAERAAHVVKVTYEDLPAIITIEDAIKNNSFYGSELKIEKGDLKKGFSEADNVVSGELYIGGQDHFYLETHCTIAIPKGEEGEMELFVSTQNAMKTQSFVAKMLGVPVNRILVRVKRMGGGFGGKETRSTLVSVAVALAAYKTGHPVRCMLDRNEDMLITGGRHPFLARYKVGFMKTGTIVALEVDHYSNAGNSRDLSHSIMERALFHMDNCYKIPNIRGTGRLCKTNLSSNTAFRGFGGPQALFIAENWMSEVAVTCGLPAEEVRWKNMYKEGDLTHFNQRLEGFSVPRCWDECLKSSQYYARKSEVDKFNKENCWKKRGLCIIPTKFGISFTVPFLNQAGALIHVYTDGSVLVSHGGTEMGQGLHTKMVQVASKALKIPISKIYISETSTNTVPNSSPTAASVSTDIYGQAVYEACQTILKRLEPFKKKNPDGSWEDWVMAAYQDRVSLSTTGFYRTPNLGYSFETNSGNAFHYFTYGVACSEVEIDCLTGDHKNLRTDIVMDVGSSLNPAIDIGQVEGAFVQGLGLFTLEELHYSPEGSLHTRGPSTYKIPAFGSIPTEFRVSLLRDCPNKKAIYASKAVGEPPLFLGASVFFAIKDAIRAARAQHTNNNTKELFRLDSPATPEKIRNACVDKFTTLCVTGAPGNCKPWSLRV

inhibition of the hydrogen peroxide-producing activity of xanthine oxidase (xanthine oxidase)	Structure (SMILES)	superoxide scavenging [1]	inhibition of NOX5 (in words) (bacterial NOX5 [2])	interference with MCLA auto-oxidation [4]	inhibition of NOX2 (in words) (human NOX2 [3])	inhibition of NOX4 (in words) (human NOX4)	also measured
powerful inhibitions	OCCN1CCN(CCCN2c3ccccc3Sc3ccc(Cl)cc32)CC1 [perphenazine]	mild scavenging activities					
	O=c1[nH]c2ccccc2c2ccccc12 [phenanthridinone, 6(5H)-phenanthridinone]	mild scavenging activities					pattern of NOX inhibition (in words) (NOXs): assay-dependent inhibitory activities
	C1CCC(C(CC2CCCCN2)C2CCCCC2)CC1 (stereo not drawn) [perhexiline]		not against NOX5	interfered with the MCLA auto-oxidation			inhibition at 100 µM (human NOX2 [3]; read-out: inhibition of NOX2): 40 to 70%; inhibition at 100 µM (human NOX4; read-out: inhibition of NOX4): 40 to 70%
powerful inhibitions	CC1=NN(c2ccccc2)CC1 [3-methyl-1-phenyl-2-pyrazoline]						
powerful inhibitions	OCCN1CCN(CCCN2c3ccccc3Sc3ccc(C(F)(F)F)cc32)CC1 [fluphenazine]	mild scavenging activities					
powerful inhibitions	CN(C)CCCN1c2ccccc2Sc2ccccc21 [promazine]						
	CC1=CC(=O)c2c(O)cccc2C1=O [plumbagin]						pattern of NOX inhibition (in words) (NOXs): assay-dependent inhibitory activities
	CC(C)c1c(C(=O)Nc2ccccc2)c(-c2ccccc2)c(-c2ccc(F)cc2)n1CC[C@@H](O)C[C@@H](O)CC(=O)O [Atorvastatin]						inhibition at 100 µM (bacterial NOX5 [2]; read-out: inhibition of NOX5): ~50%
	Cc1ccc(C(=O)Nc2ccc(S(=O)(=O)O)c3cc(S(=O)(=O)O)cc(S(=O)(=O)O)c23)cc1NC(=O)c1cccc(NC(=O)Nc2cccc(C(=O)Nc3cc(C(=O)Nc4ccc(S(=O)(=O)O)c5cc(S(=O)(=O)O)cc(S(=O)(=O)O)c45)ccc3C)c2)c1 [suramin]	strong superoxide scavenger	full		full	full	Ki [6]: 0.39 ± 0.05 µM; Kd [10]: 52.2 ± 1.1 µM; stabilising effect in thermal shift analysis [9]: lack of any stabilising effect
powerful inhibitions	CN(C)c1cccc(-c2c3c(=O)n(-c4ccccc4Cl)[nH]c3cc(=O)n2C)c1 [GKT137831]			substantial interference		strong NOX4 inhibitors	inhibition of NOX5 with the MCLA-based protocol (in words) (bacterial NOX5 [5]; 100 μM compound, MCLA assay): moderately active; inhibition of NOX2 with MCLA (in words) (human NOX2 [11]): moderately active; interference on the Amplex Red/peroxidase assay [12]: substantial interference

Structure (SMILES)	inhibition of the hydrogen peroxide-producing activity of xanthine oxidase (xanthine oxidase)	superoxide scavenging [1]	inhibition of NOX5 (in words) (bacterial NOX5 [2])	interference with MCLA auto-oxidation [4]	inhibition of NOX2 (in words) (human NOX2 [3])	inhibition of NOX4 (in words) (human NOX4)	also measured
c1ccc2c(c1)[I+]c1ccccc1-2 [DPI, Diphenylene iodonium]	powerful inhibitions; also recorded: inhibits xanthine oxidase		full		full	full	IC50 (bacterial NOX5 [5]): 3.28 ± 1.32 µM; αKi ([6]; wild-type domain, exogenous FAD 300 μM): 127 ± 13 µM; αKi [7]: 0.42 ± 0.06 µM; Ki [8]: 0.98 ± 0.14 µM
CC1=C(O)C(=O)C=C2C1=CC=C1[C@@]2(C)CC[C@@]2(C)[C@@H]3C[C@](C)(C(=O)O)CC[C@]3(C)CC[C@]12C [celastrol]	powerful inhibitions		full	interfered with the MCLA auto-oxidation	full	full	stabilising effect in thermal shift analysis [9]: lack of any stabilising effect
O=c1c2ccccc2[se]n1-c1ccccc1 [ebselen]	powerful inhibitions		full	substantial interference	full	full	interference on the Amplex Red/peroxidase assay [12]: substantial interference; stabilising effect in thermal shift analysis [9]: lack of any stabilising effect
